From PubChem BioAssay
This excerpt belongs to a sample that is enriched for hits.
Tb MetRS inh = Trypanosoma brucei MetRS inhibition | inhibition, % at 11.9 µM | purified T. brucei MetRS, ATP depletion, Kinase-Glo luminescence | 0.4% of 360,000 active | AID 624268;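 active means inhibition above a per-plate cutoff of the control wells' mean inhibition plus 3 SD, cut at about 5.5% in these data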
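Material – parasite MetRS enzyme · Medium – HEPES-MgCl2-KCl buffer plus DTT, spermine, BSA, pyrophosphatase · Reagent – ATP, methionine and E. coli bulk tRNA substrates · Times – 15 min enzyme-compound preincubation, 2 h reaction, 10 min detection, 25 °C · Measured by – luminescence of leftover ATP · Evaluation – percent inhibition relative to median high and low control wells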
V-ATPase pHluor = yeast V-ATPase proton transport regulation by pHLuorin | AID 504577 | response, % at 10 µM | S. cerevisiae, pHLuorin cytosolic pH fluorescence | 0.37% of 350,000 active; in the data active means response mostly above about 7.3%, no sharp cut-off; inactive means mostly below about 5.4%; further: actives read high
UPR XBP1 act = activators of adaptive arm of unfolded protein response (XBP1). AID 463104. 0.33% of 330,000 active. CHO-XBP1 luciferase reporter, IRE1-XBP1 UPR activation, luminescence; percent of tunicamycin response, DMSO as zero. activation, % at 20 µM;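 active means versus positive control, 20 µM dose yields 30% or more activation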
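incubation = overnight seeding at 37 °C, 6 h compound treatment at 37 °C | assay system = CHO-XBP1 cells stably carrying IRE1-XBP1-driven luciferase reporter | input = 1000 cells per well | detection = luciferase luminescence | dosing = single point, 20 µM final compound, 1% DMSO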
CHOP inhibitor = inhibitors of CHOP induction in ER stress response; inhibition, % at 10 µM; AID 2732; 3.8% of 220,000 active; CHO-K1 CHOP-promoter luciferase, tunicamycin-induced, 15-18 h;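 active means compounds that reduced the stress-induced luciferase reporter signal by more than about 70% of percent inhibition, limit read from the data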
CHOP UPR activ = activators of apoptotic arm of unfolded protein response (CHOP); 0.34% of 330,000 active; CHO-CHOP luciferase reporter, UPR activation, luminescence; percent of tunicamycin response over DMSO baseline; activation, % at 10 µM;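 active means at 10 µM dose, activation of 40% or more, normalized to positive control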
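System: CHO-CHOP luciferase reporter cell line | Buffer or medium: F12 medium containing 10% fetal bovine serum | Doses: One dose, 10 µM in 0.5% DMSO | Times: 6 h compound exposure at 37 °C after overnight seeding | Signal: Luciferase luminescence | Read-out: % activation vs tunicamycin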
CHOP confirm = confirmation of CHOP induction inhibitors. shares compounds with CHOP inhibitor. AID 504437. 45% of 2,100 active. inhibition, % at 10 µM. CHO-CHOP promoter luciferase reporter, tunicamycin-induced, luminescence;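 active means mean of three repeat readings of reporter signal inhibition above a set limit, cut at about 70% in these data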
Large screens that a line does not name were inactive (follow-up assays come after a bar, where shown).

Cc1ccc(-n2[nH]c(C)c(C=Nc3ccc4[nH]c(=O)[nH]c4c3)c2=O)cc1	CHOP inhibitor 103 | CHOP confirm inactive
Cc1nnc(NC(=O)CSc2nnc(Cc3cccn3C)n2CCc2ccccc2)s1	none
CN(C)c1ccc(-c2nc3ccccn3c2/N=C/c2ccc(Br)cc2)cc1	CHOP inhibitor 98 | CHOP confirm 75
O=C(C[n+]1cc(Br)cc2ccccc21)c1ccc(Br)cc1	none (no result: CHOP inhibitor)
Cn1c(N)c(C(=O)COC(=O)c2ccccn2)c(=O)n(C)c1=O	none
Cc1nn(-c2ccccc2)c2sc(C(=O)N3CCc4ccccc4C3)cc12	none (no result: UPR XBP1 act, CHOP UPR activ)
CCNC(=O)NC(=O)C(C)OC(=O)c1oc2ccccc2c1CSC1CCCCC1 (stereo not drawn)	CHOP inhibitor 99 | CHOP confirm inactive
CC(C)CC(=O)/C(=C\c1ccc(Cl)cc1Cl)n1cncn1	CHOP inhibitor 109 (no result: UPR XBP1 act, CHOP UPR activ) | CHOP confirm inactive
CC1(C(=O)NCCc2ccccc2)Cc2c(-c3ccc(C(N)=O)cc3)ccnc2O1 (stereo not drawn)	none (no result: V-ATPase pHluor, UPR XBP1 act, CHOP inhibitor, CHOP UPR activ)
O=C(NC1CCCCC1)C(c1ccncc1)N(Cc1ccc(F)cc1)C(=O)c1ccccn1 (stereo not drawn)	none (no result: CHOP inhibitor)
COc1ccc2ccn(S(=O)(=O)c3ccccc3)c2c1	none (no result: CHOP inhibitor)
Oc1cccc(/C=N/n2c(C3CCCCC3)n[nH]c2=S)c1	none (no result: CHOP inhibitor)
Cc1ccccc1CNC(=O)c1[nH]c(C(F)(F)F)nc1-c1ccccc1	none (no result: V-ATPase pHluor, UPR XBP1 act, CHOP inhibitor, CHOP UPR activ)
Fc1ccc(-c2nn(-c3ccccc3)cc2CNCc2ccccc2)cc1	CHOP inhibitor 101 | CHOP confirm 123
Nc1cc(Cl)ccc1Oc1ccc(Cl)cc1	CHOP inhibitor 96 | CHOP confirm 134
Cc1nc([N+](=O)[O-])c(Br)n1Cc1ccc(Cl)c(Cl)c1	CHOP inhibitor 105 (no result: UPR XBP1 act, CHOP UPR activ) | CHOP confirm inactive
COc1ccccc1N1CCN(C(=O)c2ccc3c(c2)NC(=O)C(CSCc2ccccc2C)N3)CC1 (stereo not drawn)	none (no result: Tb MetRS inh, V-ATPase pHluor, CHOP inhibitor)
Cc1ccc(/C=N/N2C(=S)SC(C)(C)C2N(O)C(=O)Nc2ccc([N+](=O)[O-])cc2)cc1 (stereo not drawn)	CHOP inhibitor 103 | CHOP confirm 78
CCSc1ccc([C@@H]2[C@H]3C(=O)N(CC)C(=O)[C@H]3[C@]3(C(=O)OC)CCCCN23)cc1OC	none (no result: CHOP inhibitor)
CCOC(=O)C1=CC[C@H]2c3c(c4ccccc4n3C)C(=O)C1N2C(=O)OC(C)(C)C	none (no result: CHOP inhibitor)
Cc1ccc(C)c(NC(=O)CCC(=O)N/N=C/c2cccnc2)c1	none (no result: CHOP inhibitor)
Cc1ccc2nc(NC(=O)CN(C)S(=O)(=O)c3ccc(Br)s3)sc2c1	CHOP inhibitor 102 | CHOP confirm inactive
CN(C)S(=O)(=O)c1cccc(NC(=O)COC(=O)/C=C/c2ccc([N+](=O)[O-])cc2)c1	none
COC(=O)c1[nH]c2ccc(C)cc2c1NC(=O)Nc1ccc(OC)cc1	CHOP inhibitor 101 | CHOP confirm inactive
CC(C)Oc1ccc(CNC(=O)CC(c2ccccc2)c2cc(Cl)ccc2O)cc1 (stereo not drawn)	CHOP inhibitor 98 | CHOP confirm 104
CCOC(=O)c1sc(NC(=O)Nc2ccccc2F)nc1C	CHOP inhibitor 102 | CHOP confirm inactive
COc1ccc(CN(C)C(c2ccccc2)c2nnnn2-c2ccccc2C)c(OC)c1C (stereo not drawn)	none
CC(C)c1ccc(C2C3CSCC=C3C(C#N)=C(N)C2(C#N)C#N)cc1 (stereo not drawn)	CHOP inhibitor 106.5 (no result: Tb MetRS inh, V-ATPase pHluor) | CHOP confirm 122.5
Cc1ccc(N=Cc2cc3c(cc2O)OC(N)=C(C#N)C3c2ccccc2)cc1 (stereo not drawn)	CHOP inhibitor 99 | CHOP confirm 82
C#Cc1ccccc1OCCCN1CCC(C(O)(c2ccccc2)c2ccccc2)CC1	none (no result: V-ATPase pHluor, UPR XBP1 act, CHOP inhibitor, CHOP UPR activ)
Cc1ccc(C)c(S(=O)(=O)ON2C(=O)c3ccccc3C2=O)c1	CHOP inhibitor 106 | CHOP confirm 106
CCCc1nnc(NC(=O)c2c(O)c3cccc4c3n(c2=O)CC4)s1	none (no result: Tb MetRS inh, V-ATPase pHluor, CHOP inhibitor)
CCCCCC1CC(CC(=O)Nc2ccc([N+](=O)[O-])cc2)C(=O)O1 (stereo not drawn)	CHOP inhibitor 101 | CHOP confirm 104
COc1ccc(C(=O)/C=C/C(=O)N(CC(=O)NC2CCCCC2)Cc2cccs2)c(O)c1	CHOP inhibitor 108 | CHOP confirm 119
C=CCn1c(COc2ccccc2)nnc1SC(C)C(=O)N/N=C/c1cc(Cl)ccc1O (stereo not drawn)	CHOP inhibitor 97 | CHOP confirm 128
O=C(Nc1nnc(COc2ccc(F)cc2)s1)Nc1ccccc1F	CHOP inhibitor 99 | CHOP confirm inactive
OC(c1ccc(Cl)c(Cl)c1)c1ncc(-c2cccc(F)c2)[nH]1 (stereo not drawn)	none (no result: V-ATPase pHluor, UPR XBP1 act, CHOP inhibitor, CHOP UPR activ)
CC1(c2ccc(OC(F)F)cc2)NC(=O)N(/N=C/c2c(O)ccc3ccccc23)C1=O (stereo not drawn)	CHOP inhibitor 101 | CHOP confirm 96
COc1cccc(OCCSc2nc(C)c(Cc3ccccc3)c(=O)[nH]2)c1	CHOP inhibitor 99.2 | CHOP confirm inactive
CCOC(=O)c1c(CN2CCNCC2)nc2ccc(Cl)cc2c1-c1ccccc1	none (no result: UPR XBP1 act, CHOP inhibitor, CHOP UPR activ)
COc1ccc2nc(SCC(=O)Nc3cc(C)on3)[nH]c2c1	none
CCc1nnc(NC(=O)c2sc3nc4c(cc3c2N)CCCCCC4)s1	CHOP inhibitor 105 | CHOP confirm inactive
Cc1ccc(SC(c2ccc(C)cc2)C(Cn2cncn2)C(=O)c2ccccc2)cc1 (stereo not drawn)	none
C=CCc1cc(C=O)cc(OC)c1OCc1ccc(Cl)cc1	none
Cc1ccc(C(=O)COC(=O)c2cc(=O)[nH]c3ccccc23)cc1C	CHOP inhibitor 102 | CHOP confirm inactive
CCCCOc1ccc(S(=O)(=O)NNC(=O)C2Cc3c(ccc4ccccc34)O2)cc1 (stereo not drawn)	CHOP inhibitor 98 | CHOP confirm inactive
CC(=O)OCC1O[C@@H](O[C@@H]2C[C@H]3C(C)(C)[C@H](OC(C)=O)CC[C@]3(C)[C@H]3CC[C@]45C[C@]4(CC[C@H]5[C@@H](C)C[C@@H](O)[C@H](O)C(C)(C)O)[C@@]32C)[C@H](O)[C@@H](O)[C@@H]1O (stereo partly drawn)	CHOP inhibitor 106 (no result: Tb MetRS inh, V-ATPase pHluor) | CHOP confirm 120
COC1=CC(=O)OC(c2ccccc2C(F)(F)F)C1 (stereo not drawn)	none (no result: V-ATPase pHluor, UPR XBP1 act, CHOP inhibitor, CHOP UPR activ)
CNc1nc(Sc2cccc(C(F)(F)F)c2)cc(C(F)(F)F)n1	CHOP inhibitor 101 | CHOP confirm 98
CC(C)C[C@H](N)c1nnc(S(=O)(=O)Cc2ccc(F)cc2)o1	CHOP inhibitor 103 | CHOP confirm inactive
Cc1ccc(-n2ccc(=O)c(-c3ccnc(SCc4cccc(Cl)c4)n3)n2)cc1	CHOP inhibitor 98 | CHOP confirm inactive
